Results gathered from unrelated publications.
Each line is one published result; the experiments were not run side by side. pIC50: −log10 of the molar value.
Read-out: cell growth or viability

Cc1cc(C)cc(NC(=O)Nc2nc3cc(-c4ccc5ncn(Cc6ccccc6)c(=O)c5c4)ccc3s2)c1  pIC50 (PC-9; MTT; 72 h): < 4.70
COc1cc(C2C3=C(COC3=O)N(CCO)c3cc4c(cc32)CCC4)cc(OC)c1OC (centres unmarked)  pIC50 (EMT6; ATP luminescence; 48 h): 6.74
O=C1CCC(N2C(=O)c3cccc4c(Cc5cnn(C6CCNCC6)c5)ccc2c34)C(=O)N1 (centres unmarked)  pIC50 (NCI-H929): 9.80
O=C(NO)c1ccc(Cn2cnc3c(Nc4ccc(Br)cc4F)ncnc32)cc1  pIC50 (Raji; MTT; 72 h): 6.64
O=C(Nc1cccc(F)c1)Nc1nc2cc(-c3ccc4ncn(Cc5ccccc5)c(=O)c4c3)ccc2s1  pIC50 (PC-9; MTT; 72 h): < 4.70
O=C1CCC(N2C(=O)c3cccc4c(Cc5ccc(CN6CCNCC6)cc5)ccc2c34)C(=O)N1 (centres unmarked)  pIC50 (NCI-H929): 9.14
Cc1cccc(N=C2C(=O)N(Cc3ccccc3)c3ccccc32)c1  pIC50 (HCT-116; MTT; 48 h): 5.57
Cc1nc(Nc2ncc(C(=O)Nc3c(C)cccc3Cl)s2)cc(N2CC[C@H](O)C2)n1  pIC50 (JVM13; ATP luminescence; 72 h): < 5.00
O=C1C(=Nc2ccc(Cl)cc2Br)c2ccccc2N1Cc1ccc(Br)cc1  pIC50 (HCT-116; MTT; 48 h): 6.22
Cc1ccc(NC(=O)Nc2nc3cc(-c4ccc5ncn(Cc6ccccc6)c(=O)c5c4)ccc3s2)cc1  pIC50 (PC-9; MTT; 72 h): < 4.70
Nc1ccccc1NC(=O)c1ccc(Cn2cnc3c(Nc4ccc(Br)cc4F)ncnc32)cc1  pIC50 (Raji; MTT; 72 h): 6.92
O=C1CCC(N2C(=O)c3cccc4c(Cn5cc(C6CCNCC6)nn5)ccc2c34)C(=O)N1 (centres unmarked)  pIC50 (NCI-H929): 8.21
O=C(Nc1ccc(C(F)(F)F)cc1)Nc1nc2cc(-c3ccc4ncn(CCN5CCOCC5)c(=O)c4c3)ccc2s1  pIC50 (PC-9; MTT; 72 h): < 4.70
O=C(NO)c1ccc(Cn2cnc3c(Nc4ccc(F)c(Cl)c4)ncnc32)cc1  pIC50 (Raji; MTT; 72 h): 6.06
COc1cccc2c1C(=O)c1c(O)c3c(c(O)c1C2=O)C[C@@](O)(C(=O)CO)C[C@@H]3O[C@H]1C[C@H](N)[C@H](O)[C@H](C)O1  pIC50 (DOHH-2; 96 h): 5.00
COc1ccc(Nc2ncnc3c2ncn3Cc2ccc(C(=O)Nc3ccccc3N)cc2)cc1  pIC50 (Raji; MTT; 72 h): 4.96
O=C1CCC(N2Cc3c(OCc4ccc(CN5CCNCC5)cc4)cccc3C2=O)C(=O)N1 (centres unmarked)  pIC50 (NCI-H929): 7.69
COc1cccc(NC(=O)Nc2nc3cc(-c4ccc5ncn(CCN6CCOCC6)c(=O)c5c4)ccc3s2)c1  pIC50 (PC-9; MTT; 72 h): < 4.70
O=C1CCC(N2C(=O)c3cccc4c(Cc5cnn(C6CCN(C(=O)CO)CC6)c5)ccc2c34)C(=O)N1 (centres unmarked)  pIC50 (NCI-H929): 9.80
COc1ccc(NC(=O)Nc2nc3cc(-c4ccc5ncn(CCN(C)C)c(=O)c5c4)ccc3s2)cc1  pIC50 (PC-9; MTT; 72 h): < 4.70
Nc1cccc2c1CN(C1CCC(=O)NC1=O)C2=O (centres unmarked)  pIC50 (NCI-H929): < 7.30
CN(C)CCn1cnc2ccc(-c3ccc4sc(NC(=O)Nc5ccc(F)cc5)nc4c3)cc2c1=O  pIC50 (PC-9; MTT; 72 h): 5.31
CCCc1cc2cc(-n3nc(C)c4c3CC(C)(C)CC4=O)cc(N3CCC(O)CC3)c2c(=O)[nH]1  pIC50 (SK-OV-3; MTS): 5.53
